For assay [1], the system named is MT4. Description: In vitro anti viral activity against HIV-1(IIIB) in MT-4 T-lymphoid cell culture by p-24-ELISA assay. Format: functional, Homo sapiens. Put shortly: (§1)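 Read-out is the minimum cell culture inhibitory concentration (CIC), the lowest concentration that fully prevents spread of viral infection in the human cell culture. Spread is scored by fixed-cell immunofluorescence or by p24 ELISA.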
For orientation: An ELISA detects its analyte on a solid surface through an enzyme-linked reagent.

Assay [2] has as its target T1, Human immunodeficiency virus type 1 protease (Human immunodeficiency virus 1, UniProt Q72874). Kind of assay: (§2) In vitro enzyme inhibitory activity against HIV-1 protease.
The test system of assay [3] is H9. Kind of assay: In vitro anti viral activity against HIV-1 in human H9 T-lymphoid cell culture by p-24-ELISA assay. It is filed as functional. Put shortly: as §1
In assay [4] the target is Human immunodeficiency virus type 1 protease (Human immunodeficiency virus 1) (UniProt Q72874). Kind of assay: Ratio of inhibitory activity on HIV-1 protease (IC50) to antiviral activity against HIV-1 in human H9 T-lymphoid cell-ELISA assay(CIC). It is filed as functional, cell-based. Put shortly: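 Ratio of enzyme IC50 against HIV-1 protease to CIC. CIC is the minimum cell culture inhibitory concentration that prevents spread of HIV-1 infection in human H9 T-lymphoid cells, read out by p24 ELISA.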

The test system of assay [5] is H9. Description: In vitro anti viral activity against HIV-1 in human H9 T-lymphoid cell culture by fixed cell immunofluorescence assay. It is filed as functional. The method in brief: as §1
For assay [6], the system named is H9. Kind of assay: In vitro anti viral activity against HIV-1(IIIb) in H9 T-lymphoid cell culture by fixed cell immunofluorescence assay. Format: functional, Homo sapiens. The method in brief: as §1
Assay [7] concerns H9. Kind of assay: In vitro anti viral activity against HIV-1(IIIb) in H9 T-lymphoid cell culture by p-24 ELISA assay. Format: functional, Homo sapiens. Put shortly:
as §1

The test system of assay [8] is H9. Description: In vitro anti viral activity against SIV-mac251 in H9 T-lymphoid cell culture by fixed cell immunofluorescence assay. Format: functional, Homo sapiens. The method in brief: as §1
For assay [9], the system named is H9. Description: In vitro anti viral activity against SIV(mne) in H9 T-lymphoid cell culture by fixed cell immunofluorescence assay. It is filed as functional, Homo sapiens. Put shortly:
as §1

Assay [10] deals with MT4. Description: In vitro anti viral activity against HIV-1(RUTZ) in MT-4 T-lymphoid cell culture by fixed cell immunofluorescence assay. It is filed as functional, Homo sapiens. Put shortly: as §1
The subject of assay [11] is MT4. Description: In vitro anti viral activity against HIV-1(WMJ-2) in MT-4 T-lymphoid cell culture by fixed cell immunofluorescence assay. Format: functional, Homo sapiens. The method in brief: as §1
For assay [12], the system named is MT4. Kind of assay: In vitro anti viral activity against HIV-1(IIIb) MT-4 T-lymphoid cell culture by fixed cell immunofluorescence assay. It is filed as functional, Homo sapiens. Put shortly:
as §1

The test system of assay [13] is MT4. Description: In vitro anti viral activity against HIV-1(IIIb) MT-4 T-lymphoid cell culture by p-24-ELISA assay. Format: functional, Homo sapiens. Put shortly: as §1
Assay [14] relates to MT4. Kind of assay: In vitro anti viral activity against HIV-1(MN) in MT-4 T-lymphoid cell culture by fixed cell immunofluorescence assay. It is filed as functional, Homo sapiens. Put shortly:
as §1

Assay [15] deals with MT4. Kind of assay: In vitro anti viral activity against HIV-1(RF) in MT-4 T-lymphoid cell culture by fixed cell immunofluorescence assay. Format: functional, Homo sapiens. Put shortly: as §1
Assay [16] deals with T1, Human immunodeficiency virus type 1 protease. The description is as §2. It is filed as functional.
For assay [17], the species on record is Homo sapiens. Kind of assay: In vitro anti viral activity against HIV-1(IIIb) in peripheral blood lymphocytes by fixed cell immunofluorescence assay. It is filed as functional. The method in brief:
as §1

The species named for assay [18] is Homo sapiens. Kind of assay: In vitro anti viral activity against HIV-1(IIIb) in peripheral blood lymphocytes by p-24-ELISA assay. It is filed as functional. The method in brief:
as §1

The species entered for assay [19] is Homo sapiens. Kind of assay: In vitro anti viral activity against HIV-1(SF162) in monocytes/macrophages by fixed cell immunofluorescence assay. Format: functional. The method in brief:
as §1

Regarding `Cc1cn([C@H]2C[C@H](N=[N+]=[N-])[C@@H](CO)O2)c(=O)[nH]c1=O` [ZIDOVUDINE], the CIC in the assay with MT4 [1] turned out to be 25 nM.

The term IC50 denotes the point on the concentration scale where inhibition reaches its midpoint. High values mean weaker potency in that assay, low ones greater potency in that assay. In turn, `CN1CCN(CCOc2ccc(C[C@H](C[C@H](O)[C@H](Cc3ccccc3)NC(=O)OC(C)(C)C)C(=O)NC3c4ccccc4C[C@H]3O)cc2)CC1` (some centres undefined) gave an IC50 in assay [2] of 0.2 nM. In the assay on H9 [3], this compound had a CIC of 100 nM. Besides, in [4], the I/C amounted to 0.002.

In assay [2], `CC(C)(C)OC(=O)N[C@@H](Cc1ccc(O)cc1)[C@@H](O)C[C@@H](Cc1ccccc1)C(=O)NC1c2ccccc2C[C@H]1O` (some centres undefined) displayed an IC50 of 0.35 nM. In addition, the CIC in the assay on H9 [3] came out at 25 nM; in the assay with H9 [5], 50 nM. Further, the I/C in assay [4] came to 0.007.

`CC(C)(C)OC(=O)N[C@@H](Cc1ccccc1)[C@@H](O)C[C@@H](Cc1ccc(OCCN2CCCCC2)cc1)C(=O)NC1c2ccccc2C[C@H]1O` (some centres undefined) displayed a concentration for half-maximal inhibition (IC50) in [2] of 1.6 nM. Besides, the I/C in assay [4] was 0.004. In the assay on H9 [5], this compound yielded a CIC of 400 nM.

In assay [2], `COCCN(CCOC)CCOc1ccc(C[C@H](C[C@H](O)[C@H](Cc2ccccc2)NC(=O)OC(C)(C)C)C(=O)NC2c3ccccc3C[C@H]2O)cc1` (some centres undefined) yielded an IC50 of 0.9 nM. In addition, the I/C in assay [4] was 0.018. The compound further returned a CIC in the assay with H9 [5] of 50 nM.

Compound `CC(C)(C)OC(=O)N[C@@H](Cc1ccccc1)[C@@H](O)C[C@@H](Cc1ccc(OCCO)cc1)C(=O)NC1c2ccccc2C[C@H]1O` (some centres undefined) registered an IC50 in assay [2] of 0.09 nM. This compound also displayed a CIC in the assay with H9 [3] of 50 nM. In addition, in [4], the I/C is 0.0018.

For the compound `CC(C)(C)OC(=O)N[C@@H](Cc1ccccc1)[C@@H](O)C[C@@H](Cc1ccc(OCCN2CCOCC2)cc1)C(=O)N[C@H]1c2ccccc2C[C@H]1O`, the CIC in the assay on H9 [6] is 12 nM; with H9 [7] it was 25 nM; with H9 [8], 800 nM; in the assay on H9 [9], 200 nM; in the assay with MT4 [10], 12 nM; in the assay on MT4 [11], 12 nM. Moreover, the CIC turned out to be 25 nM in the assay with MT4 [12]; 50 nM in the assay with MT4 [13]; 25 nM in the assay with MT4 [14]; 50 nM in the assay with MT4 [15]; 0.78 nM in the assay filed under Homo sapiens [17]; 25 nM in the assay listed under Homo sapiens [18]. For the same compound, the CIC in the assay on H9 [3] turned out to be 50 nM; in the assay listed under Homo sapiens [19], 50 nM; in the assay on H9 [5], 12 nM. The compound further gave an IC50 in assay [16] of 0.45 nM. Besides, the I/C in assay [4] came to 0.038.

On to `NC1N=CNc2c1ncn2[C@H]1CC[C@@H](CO)O1` (some centres undefined), for which the CIC in the assay on H9 [5] came out at 25000 nM.

`CC(C)(C)OC(=O)N[C@@H](Cc1ccccc1)[C@@H](O)C[C@@H](Cc1ccc(OCCN2CC[S+]([O-])CC2)cc1)C(=O)NC1c2ccccc2C[C@H]1O` (some centres undefined) had an IC50 in assay [2] of 0.07 nM. The I/C in assay [4] came out at 0.00035. The compound also had a CIC in the assay on H9 [5] of 200 nM.

In the case of `CC(C)(C)OC(=O)N[C@@H](Cc1ccccc1)[C@@H](O)C[C@@H](Cc1ccc(OCCN2CCS(=O)(=O)CC2)cc1)C(=O)NC1c2ccccc2C[C@H]1O` (some centres undefined), the IC50 in [2] came to 0.08 nM. Also, in the assay on H9 [3], the CIC is given as 100 nM. Moreover, the I/C in assay [4] came to 0.0008.

Compound `CC(C)(C)OC(=O)N[C@@H](Cc1ccccc1)[C@@H](O)C[C@@H](Cc1ccc(OCCCN2CCOCC2)cc1)C(=O)NC1c2ccccc2C[C@H]1O` (some centres undefined) came in with an IC50 in assay [2] of 2 nM. For the same compound, in [4], the I/C was determined as 0.01. Further, the CIC in the assay on H9 [5] came to 200 nM.

Regarding `CN(C)CCOc1ccc(C[C@H](C[C@H](O)[C@H](Cc2ccccc2)NC(=O)OC(C)(C)C)C(=O)NC2c3ccccc3C[C@H]2O)cc1` (some centres undefined), half-maximal inhibition in assay [2] (IC50) was put at 1 nM. In assay [4], the I/C amounted to 0.0025. Also, in the assay on H9 [5], the CIC is listed as 400 nM.

`CC(C)(C)OC(=O)N[C@@H](Cc1ccccc1)[C@@H](O)CC(Cc1ccc(OCC(=O)O)cc1)C(=O)NC1c2ccccc2C[C@H]1O` (some centres undefined) showed a half-maximal inhibitory concentration (IC50) in assay [2] of 0.04 nM. In the assay on H9 [3], the CIC is >400 nM. The I/C in [4] is < 0.0001.

The compound `CC(C)(C)OC(=O)N[C@@H](Cc1ccccc1)[C@@H](O)C[C@@H](Cc1ccc(OCc2ccccc2)cc1)C(=O)NC1c2ccccc2C[C@H]1O` (some centres undefined) showed an IC50 in assay [2] of 0.18 nM. Also, the CIC in the assay on H9 [3] was determined as 50 nM. Also, the I/C in assay [4] was 0.0036.

With `CC(C)(C)OC(=O)N[C@@H](Cc1ccc(OCCN2CCOCC2)cc1)[C@@H](O)C[C@@H](Cc1ccccc1)C(=O)NC1c2ccccc2C[C@H]1O` (some centres undefined), in assay [2], the midpoint of inhibition, the IC50, lay at 0.55 nM. Further, the I/C in assay [4] was 0.011. For the same compound, in the assay on H9 [5], the CIC turned out to be 50 nM.

As for `CC(C)(C)OC(=O)N[C@@H](Cc1ccc(O)cc1)[C@@H](O)C[C@@H](Cc1ccc(O)cc1)C(=O)NC1c2ccccc2C[C@H]1O` (some centres undefined), half-maximal inhibition in assay [2] (IC50) was put at 0.15 nM. In assay [4], the I/C was found to be 0.0002. In the assay on H9 [5], the CIC was 780 nM.

The compound `CC(C)(C)OC(=O)N[C@@H](Cc1ccccc1)[C@@H](O)C[C@@H](Cc1ccc(OCCN2CCSCC2)cc1)C(=O)NC1c2ccccc2C[C@H]1O` (some centres undefined) had an IC50 in assay [2] of 0.47 nM. Moreover, the I/C in assay [4] worked out at 0.0094. The CIC in the assay with H9 [5] was 50 nM.

With `CC(C)(C)OC(=O)N[C@@H](Cc1ccccc1)[C@@H](O)C[C@@H](Cc1ccccc1)C(=O)N[C@H]1c2ccccc2C[C@H]1O`, half-maximal inhibition in [2] (IC50) was put at 0.35 nM. For the same compound, in assay [4], the I/C stood at 0.0009. In the assay on H9 [5], the CIC is 400 nM.

Regarding `CC(C)(C)OC(=O)N[C@@H](Cc1ccccc1)[C@@H](O)C[C@@H](Cc1ccc(OCC[N+]2([O-])CCOCC2)cc1)C(=O)NC1c2ccccc2C[C@H]1O` (some centres undefined), 0.2 nM corresponded to half-maximal inhibition in assay [2] (IC50). In addition, the CIC with H9 [3] stood at 100 nM. For the same compound, the I/C in assay [4] worked out at 0.002.

Regarding `CC(C)(C)OC(=O)N[C@@H](Cc1ccccc1)[C@@H](O)C[C@@H](Cc1ccc(O)cc1)C(=O)N[C@H]1c2ccccc2C[C@H]1O`, the IC50 in assay [2] worked out at 0.16 nM. Further, the CIC in the assay on H9 [3] was found to be 50 nM; in the assay on H9 [5] it was 25 nM. For the same compound, in [4], the I/C worked out at 0.0032.

Turning to `CC(C)(C)OC(=O)N[C@@H](Cc1ccccc1)[C@@H](O)C[C@@H](Cc1ccc(OCC(=O)N2CCOCC2)cc1)C(=O)NC1c2ccccc2C[C@H]1O` (some centres undefined), in assay [2], 0.2 nM corresponded to half-maximal inhibition (IC50). In the assay with H9 [3], this compound displayed a CIC of 50 nM. Moreover, the I/C in assay [4] is 0.004.

`CC(C)(C)OC(=O)N[C@@H](Cc1ccc(OCCN2CCOCC2)cc1)[C@@H](O)C[C@@H](Cc1ccc(OCCN2CCOCC2)cc1)C(=O)NC1c2ccccc2C[C@H]1O` (some centres undefined) gave a half-inhibitory concentration (IC50) in assay [2] of 1.9 nM. Also, the I/C in assay [4] amounted to 0.019. The compound further registered a CIC in the assay with H9 [5] of 100 nM.

As to `CC(C)(C)OC(=O)N[C@@H](Cc1ccccc1)[C@@H](O)C[C@@H](Cc1ccc(OCCN2CCCC2)cc1)C(=O)NC1c2ccccc2C[C@H]1O` (some centres undefined), the IC50 in assay [2] was 1.8 nM.

The values above are taken from ChEMBL document CHEMBL1126030, “Synthesis and antiviral activity of a series of HIV-1 protease inhibitors with functionality tethered to the P1 or P1' phenyl substituents: X-ray crystal structure assisted design” (J Med Chem, 1992).
